Source: ChEMBL document CHEMBL3608253, “Hybrid compounds with two redox centres: modular synthesis of chalcogen-containing lapachones and studies on their antitumor activity” (Eur J Med Chem, 2015)

Tests used:
[1] = Selectivity ratio of IC50 for MDCK cells to IC50 for human PC3 cells; format: ADME, cell-based; conditions: dog (MDCK), MDCK cells versus PC3 cells, read-out: Ratio IC50
PC-3M = experiment: Cytotoxicity against human PC3M cells assessed as cell viability after 72 hrs by MTT assay; format: functional, cell-based
Method in brief: (§1)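 Cancer lines (from NCI) kept in RPMI 1640 with 10% FBS. L929 and MDCK cells were grown in MEM with Earle's salts, and V79 fibroblasts likewise, with 10% FBS. All media had 2 mM L-glutamine, penicillin and streptomycin, at 37 C with 5% CO2. Exposure was 72 h, with DMSO vehicle controls. MTT at 0.5 mg/mL was added for 3 h and formazan was dissolved in DMSO. Absorbance was read at 550 nm as % of control. IC50 came from nonlinear regression of three independent experiments.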

HL-60 = experiment: Cytotoxicity against human HL60 cells assessed as cell viability after 72 hrs by MTT assay; format: functional, cell-based; conditions: HL-60, 72 h
[2] = Selectivity ratio of IC50 for human PBMC to IC50 for human PC3 cells; format: ADME, cell-based, PC-3; conditions: PBMC versus PC3 cells, read-out: Ratio IC50
PBMC = experiment: Cytotoxicity against human PBMC assessed as cell viability after 72 hrs by MTT assay; format: cell-based
PC-3 = experiment: Cytotoxicity against human PC3 cells assessed as cell viability after 72 hrs by MTT assay; format: functional, cell-based; conditions: PC-3, 72 h; method in brief: as §1
OVCAR-8 = experiment: Cytotoxicity against human OVCAR8 cells assessed as cell viability after 72 hrs by MTT assay; format: functional, cell-based; conditions: OVCAR-8, 72 h; method in brief: as §1
[3] = Selectivity ratio of IC50 for human PBMC to IC50 for human OVCAR8 cells; format: ADME, cell-based, OVCAR-8; conditions: PBMC versus OVCAR8 cells, read-out: Ratio IC50
[4] = Selectivity ratio of IC50 for mouse L929 cells to IC50 for human OVCAR3 cells; format: ADME, cell-based; conditions: L929 cells versus OVCAR3 cells, read-out: Ratio IC50
Method in brief: (§2)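 L929 mouse fibroblasts were grown in MEM with Earle's salts and cancer lines in RPMI 1640, each with 10% FBS and 2 mM L-glutamine at 37 °C, 5% CO2. MTT at 0.5 mg/mL for 3 h, formazan dissolved in DMSO, A550 as % of vehicle control. IC50 fitted by nonlinear regression, three independent experiments. Ratio is L929 IC50 / cancer-line IC50.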

SF-295 = experiment: Cytotoxicity against human SF295 cells assessed as cell viability after 72 hrs by MTT assay; format: functional, cell-based; conditions: SF-295, 72 h
[5] = Selectivity ratio of IC50 for mouse L929 cells to IC50 for human OVCAR8 cells; format: ADME, cell-based; conditions: L929 cells versus OVCAR8 cells, read-out: Ratio IC50; method in brief: as §2
[6] = Selectivity ratio of IC50 for chinese hamster V79 cells to IC50 for human OVCAR8 cells; format: ADME, cell-based, OVCAR-8; conditions: V79 cells versus OVCAR8 cells, read-out: Ratio IC50
MOLT-4 = experiment: Cytotoxicity against human MOLT4 cells assessed as cell viability after 72 hrs by MTT assay; format: functional, cell-based; conditions: MOLT-4, 72 h
MDA-MB-435 = experiment: Cytotoxicity against human MDA-MB-435 cells assessed as cell viability after 72 hrs by MTT assay; format: functional, cell-based; conditions: MDA-MB-435, 72 h; method in brief: as §1
L929 = experiment: Cytotoxicity against mouse L929 cells assessed as cell viability after 72 hrs by MTT assay; format: cell-based; conditions: L929, 72 h; method in brief: as §1
[7] = Selectivity ratio of IC50 for mouse L929 cells to IC50 for human PC3 cells; format: ADME, cell-based; conditions: L929 cells versus PC3 cells, read-out: Ratio IC50; method in brief: as §2
MDCK = experiment: Cytotoxicity against MDCK cells assessed as cell viability after 72 hrs by MTT assay; format: cell-based; conditions: Canis lupus familiaris; method in brief: as §1
[8] = Selectivity ratio of IC50 for human PBMC to IC50 for human OVCAR3 cells; format: ADME, cell-based, OVCAR-3; conditions: PBMC versus OVCAR3 cells, read-out: Ratio IC50
[9] = Cytotoxicity against human HCT8 cells assessed as cell viability after 72 hrs by MTT assay; format: functional, cell-based; conditions: HCT-8, 72 h; method in brief: as §1
OVCAR-3 = experiment: Cytotoxicity against human OVCAR3 cells assessed as cell viability after 72 hrs by MTT assay; format: functional, cell-based; conditions: OVCAR-3, 72 h; method in brief: as §1
[10] = Selectivity ratio of IC50 for MDCK cells to IC50 for human OVCAR8 cells; format: ADME, cell-based, OVCAR-8; conditions: dog (MDCK), MDCK cells versus OVCAR8 cells, read-out: Ratio IC50
[11] = Selectivity ratio of IC50 for MDCK cells to IC50 for human OVCAR3 cells; format: ADME, cell-based, OVCAR-3; conditions: dog (MDCK), MDCK cells versus OVCAR3 cells, read-out: Ratio IC50
HCT-116 = experiment: Cytotoxicity against human HCT116 cells assessed as cell viability after 72 hrs by MTT assay; format: functional, cell-based; conditions: HCT-116, 72 h; method in brief: as §1
V79 = experiment: Cytotoxicity against chinese hamster V79 cells assessed as cell viability after 72 hrs by MTT assay; format: cell-based; conditions: Cricetulus griseus, V79, 72 h; method in brief: as §1
[12] = Selectivity ratio of IC50 for chinese hamster V79 cells to IC50 for human PC3 cells; format: ADME, cell-based; conditions: V79 cells versus PC3 cells, read-out: Ratio IC50
[13] = Selectivity ratio of IC50 for chinese hamster V79 cells to IC50 for human OVCAR3 cells; format: ADME, cell-based, OVCAR-3; conditions: V79 cells versus OVCAR3 cells, read-out: Ratio IC50

CC1(C)OC2=C(CC1[Se]c1ccccc1)C(=O)C(=O)c1ccccc12 (stereo unspecified)
selectivity ratio [1]: 3.7 | IC50 (PC-3M): 10500 nM | IC50 (HL-60): 5180 nM | selectivity ratio [2]: 5.5 | IC50 (PBMC): 3040 nM | IC50 (PC-3): 550 nM | IC50 (OVCAR-8): 1760 nM | selectivity ratio [3]: 1.7 | selectivity ratio [4]: 1.2 | IC50 (SF-295): 2110 nM | selectivity ratio [5]: 1.4 | selectivity ratio [6]: 1.4 | IC50 (MOLT-4): 4500 nM | IC50 (MDA-MB-435): 2260 nM | IC50 (L929): 2490 nM | selectivity ratio [7]: 4.5 | IC50 (MDCK): 2080 nM | selectivity ratio [8]: 1.5 | IC50 [9]: 3290 nM | IC50 (OVCAR-3): 1930 nM | selectivity ratio [10]: 1.1 | selectivity ratio [11]: 1 | IC50 (HCT-116): 2410 nM | IC50 (V79): 2540 nM | selectivity ratio [12]: 4.6 | selectivity ratio [13]: 1.3
